From ChEMBL document CHEMBL3739318, “Orally Bioavailable Metal Chelators and Radical Scavengers: Multifunctional Antioxidants for the Coadjutant Treatment of Neurodegenerative Diseases” (J Med Chem, 2015)
Calls of active or inactive are those of the source. The rule behind the calls is not given here.

Columns and labels:
[1] = Metal chelating activity assessed as stoichiometric ratio of compound to Zn2+ ion at 0.1 to 0.5 mM of compound and metal ion mixture after 45 mins by spectrophotometric analysis; type: physicochemical; conditions: 0.75 h, 500 µM
How it was run: (§1)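 Job continuous-variation method at 23 °C. Compound dissolved in acetonitrile, then diluted to 0.1 mM stock in 1 mM acetate pH 6.5. Compound + ion at constant total 0.1–0.5 mM with varied mole fraction. After 45 min equilibration, UV absorbance scanned 210–310 nm. Stoichiometry taken from the intersection of lines. Mean ± SD, n = 3.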

[2] = Cytotoxicity against human ARPE19 cells assessed as reduction in cell viability at 1 mM after 2 hrs by MTS assay; type: cell-based; conditions: arpe-19, 2 h, 1000 µM
How it was run: (§2)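 ARPE-19 grown in DMEM + 4% FBS and SH-SY5Y in EMEM/F12 + 10% FBS, at 37 °C, 5% CO2. Plated at 1 × 10^4 cells/well. Exposed 2 h to 1 mM compound (0.16% DMSO) without oxidant. Viability by MTS. Mean ± SEM, n = 4, ANOVA versus blank control.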

[3] = Metal chelating activity assessed as stoichiometric ratio of compound to Fe3+ ion at 0.1 to 0.5 mM of compound and metal ion mixture after 45 mins by spectrophotometric analysis; type: physicochemical; conditions: 0.75 h, 500 µM; how it was run: as §1
[4] = Metal chelating activity assessed as stoichiometric ratio of compound to Ca2+ ion at 0.1 to 0.5 mM of compound and metal ion mixture after 45 mins by spectrophotometric analysis; type: physicochemical; conditions: 0.75 h, 500 µM; how it was run: as §1
[5] = Metal chelating activity assessed as stoichiometric ratio of compound to Mn2+ ion at 0.1 to 0.5 mM of compound and metal ion mixture after 45 mins by spectrophotometric analysis; type: physicochemical; conditions: 0.75 h, 500 µM; how it was run: as §1
[6] = system: SH-SY5Y; assay: Neuroprotective activity against Fenton reagent-induced ROS generation in human SH-SY5Y cells assessed as increase in GSH level at 1 mM after 2 hrs by DTNB method; type: functional, cell-based
How it was run: (§3)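 Cells grown in 60 or 150 mm dishes and exposed 2 h to Fenton reagent (1 mM H2O2 + 1 mM Fe2+) with or without 1 mM compound in 0.16% DMSO. Intracellular glutathione then measured. Mean ± SEM, n = 6. ANOVA.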

[7] = system: ARPE-19; assay: Neuroprotective activity against Fenton reagent-induced ROS generation-stimulated cytotoxicity in human ARPE19 cells assessed as cell viability at 1 mM after 2 hrs by MTS assay; type: functional, cell-based
How it was run: (§4)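 Cells in 96-well format exposed 2 h to Fenton reagent (1 mM H2O2 + 1 mM Fe2+) with or without 1 mM compound in 0.16% DMSO. Viability by MTS assay, normalized to untreated cells without Fenton reagent (100%). Mean ± SEM, n = 4. ANOVA.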

[8] = system: SH-SY5Y; assay: Neuroprotective activity against Fenton reagent-induced ROS generation-stimulated cytotoxicity in human SH-SY5Y cells assessed as cell viability at 1 mM after 2 hrs by MTS assay; type: functional, cell-based; how it was run: as §4
[9] = Metal chelating activity assessed as stoichiometric ratio of compound to Fe2+ ion at 0.1 to 0.5 mM of compound and metal ion mixture after 45 mins by spectrophotometric analysis; type: physicochemical; conditions: 0.75 h, 500 µM; how it was run: as §1
[10] = Metal chelating activity assessed as stoichiometric ratio of compound to Mg2+ ion at 0.1 to 0.5 mM of compound and metal ion mixture after 45 mins by spectrophotometric analysis; type: physicochemical; conditions: 0.75 h, 500 µM; how it was run: as §1
[11] = Metal chelating activity assessed as stoichiometric ratio of compound to Cu2+ ion at 0.1 to 0.5 mM of compound and metal ion mixture after 45 mins by spectrophotometric analysis; type: physicochemical; conditions: 0.75 h, 500 µM; how it was run: as §1
[12] = system: ARPE-19; assay: Neuroprotective activity against Fenton reagent-induced ROS generation in human ARPE19 cells assessed as increase in GSH level at 1 mM after 2 hrs by DTNB method; type: functional, cell-based; how it was run: as §3
[13] = Metal chelating activity assessed as stoichiometric ratio of compound to Cu+ ion at 0.1 to 0.5 mM of compound and metal ion mixture after 45 mins by spectrophotometric analysis; type: physicochemical; conditions: 0.75 h, 500 µM; how it was run: as §1
[14] = system: SH-SY5Y; assay: Cytotoxicity against human SH-SY5Y cells assessed as reduction in cell viability at 1 mM after 2 hrs by MTS assay; type: cell-based; conditions: 1000 µM; how it was run: as §2
[15] = system: ARPE-19; assay: Neuroprotective activity against Fenton reagent-induced hydroxy radical-stimulated cytotoxicity in human ARPE19 cells assessed as cell survival at 1 to 1000 uM preincubated for 1 hr followed by Fenton reagent challenge for 2 hrs by fluorescence-based LIVE/DEAD viability/cytotoxicity assay; type: functional
How it was run: (§5)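 After a PBS wash, cells preincubated 1 h at 37 °C in serum-free medium with 1–1000 μM compound. Fenton reagent (Fe2+/H2O2, 100 μM final) then added for 2 h. Stained 15 min at 37 °C with calcein AM 8 μM and EthD-1 16 μM. Fluorescence read at 494/517 and 528/617 nm. % live cells calculated from blank-corrected single-dye controls; dead-cell control 70% ethanol. Mean ± SEM, n = 6.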

[16] = system: SH-SY5Y; assay: Neuroprotective activity against Fenton reagent-induced hydroxy radical-stimulated cytotoxicity in human SH-SY5Y cells assessed as cell survival at 1 to 1000 uM preincubated for 1 hr followed by Fenton reagent challenge for 2 hrs by fluorescence-based LIVE/DEAD viability/cytotoxicity assay; type: functional; how it was run: as §5
[17] = Drug uptake in lens of C57BL/6 mouse assessed per mg of protein at 80 mg/kg, po administered everyday for 14 days by HPLC-MS analysis; type: ADME, organism-based, Lens of camera-type eye; conditions: in vivo, 336 h
How it was run: (§6)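 C57BL/6 mice fed chow containing 0.05% compound (~80 mg/kg/day average) for 14 days. Perfused with PBS; brain, lens and neural retina homogenized in ice-cold 10 mM acetate pH 4 with internal standard. Extracted with TCA precipitation and chloroform. Analyzed by reverse-phase C18 HPLC.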

[18] = system: SH-SY5Y; assay: Antioxidant activity in human SH-SY5Y cells assessed as reduction of xanthine oxidase-mediated superoxide generation preincubated for 1 hr followed by xanthine oxidase challenge for 1 hr by MitoSOX staining-based fluorescence analysis; type: functional, cell-based
How it was run: (§7)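 Cells washed with PBS, then preincubated 1 h at 37 °C in serum-free medium with 1, 10, 100 or 1000 μM compound, or SOD 25 μg/mL as reference. Xanthine oxidase added (25 mU/mL; ~100 μM superoxide) for 1 h more. After a PBS wash, cells stained with MitoSOX Red (5 μM) for 2 h. Fluorescence read at Ex/Em 510/580 nm.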

[19] = system: ARPE-19; assay: Antioxidant activity in human ARPE19 cells assessed as reduction of xanthine oxidase-mediated superoxide generation preincubated for 1 hr followed by xanthine oxidase challenge for 1 hr by MitoSOX staining-based fluorescence analysis; type: functional, cell-based; how it was run: as §7
[20] = Drug uptake in neural retina of C57BL/6 mouse assessed per mg of protein at 80 mg/kg, po administered everyday for 14 days by HPLC-MS analysis; type: ADME, organism-based; conditions: in vivo, 336 h; how it was run: as §6

Ratio [1]	Ratio [3]	Ratio [4]	Ratio [5]	Ratio [9]	Ratio [10]	Ratio [11]	Ratio [13]	Drug uptake [17]	Drug uptake [20]	Compound	Activity [2]	Activity [6]	Activity [7]	Activity [8]	Activity [12]	Activity [14]	Activity [15]	Activity [16]	Activity [18]	Activity [19]
1.87	2.01	0	1.98	2.06	0	2.28	2.01	–	–	O=C1CCC(=O)N1c1ncccn1	Non-toxic	Active	Active	Active	Active	Non-toxic	–	–	–	–
1.87	2.01	0	2.14	2.06	0	2.28	2.01	Active	Active	O=C1CCC(=O)N1c1ncc(O)cn1	Non-toxic	Active	Active	Active	Active	Non-toxic	Dose-dependent effect	Dose-dependent effect	Dose-dependent effect	Dose-dependent effect
2.07	2.05	0	2.04	2.02	0	2.01	1.92	–	–	COc1cc(OC)nc(N2C(=O)CCC2=O)n1	Non-toxic	Active	Active	Active	Active	Non-toxic	–	–	–	–
–	–	–	–	–	–	–	–	–	–	COc1nc(N2CCCC2)nc(OC)c1O	Non-toxic	Active	Active	Active	Active	Non-toxic	–	–	–	–
–	–	–	–	–	–	–	–	–	–	c1cnc(N2CCCCC2)nc1	Non-toxic	Active	inactive	inactive	Active	Non-toxic	–	–	–	–
2.09	1.82	0	2.12	1.97	0	1.86	1.97	Active	Active	COc1nc(N2C(=O)CCCC2=O)nc(OC)c1O	Non-toxic	Active	Active	Active	Active	Non-toxic	–	–	–	–
–	–	–	–	–	–	–	–	–	–	COc1nc(N2CCCCC2)nc(OC)c1O	Non-toxic	Active	Active	Active	Active	Non-toxic	–	–	–	–
–	–	–	–	–	–	–	–	–	–	Oc1cnc(N2CCCCC2)nc1	Non-toxic	Active	Active	Active	Active	Non-toxic	–	–	–	–
–	–	–	–	–	–	–	–	–	–	c1cnc(N2CCCC2)nc1	Non-toxic	Active	inactive	inactive	Active	Non-toxic	inactive	inactive	–	–
–	–	–	–	–	–	–	–	–	–	Cc1c(C)c2c(c(C)c1O)CCC(C)(C(=O)O)O2 (stereo not given) [TROLOX]	Non-toxic	Active	Active	Active	Active	Non-toxic	Dose-dependent effect	Dose-dependent effect	Dose-dependent effect	Dose-dependent effect
–	–	–	–	–	–	–	–	–	–	Oc1cnc(N2CCCC2)nc1	Non-toxic	Active	Active	Active	Active	Non-toxic	–	–	–	–
2.17	1.8	0	1.83	2.13	0	2.01	1.9	–	–	O=C1CCCC(=O)N1c1ncccn1	Non-toxic	Active	Active	Active	Active	Non-toxic	–	–	–	–
1.99	1.92	0	1.91	1.85	0	1.75	1.86	Active	Active	O=C1CCCC(=O)N1c1ncc(O)cn1	Non-toxic	Active	Active	Active	Active	Non-toxic	–	–	–	–
–	–	–	–	–	–	–	–	–	–	Oc1c(I)cc(Cl)c2cccnc12 [CLIOQUINOL]	30%	Active	Active	Active	Active	20%	Dose-dependent effect	Dose-dependent effect	Dose-dependent effect	Dose-dependent effect
2.06	2.08	0	1.95	1.96	0	1.96	1.9	–	–	COc1cc(OC)nc(N2C(=O)CCCC2=O)n1	Non-toxic	Active	Active	Active	Active	Non-toxic	–	–	–	–
–	–	–	–	–	–	–	–	–	–	COc1cc(OC)nc(N2CCCC2)n1	Non-toxic	Active	inactive	inactive	Active	Non-toxic	inactive	inactive	–	–
–	–	–	–	–	–	–	–	–	–	COc1cc(OC)nc(N2CCCCC2)n1	Non-toxic	Active	inactive	inactive	Active	Non-toxic	–	–	–	–
